The values that follow come from ChEMBL document CHEMBL1142419, “Antimycobacterial activities of novel 2-(sub)-3-fluoro/nitro-5,12-dihydro-5-oxobenzothiazolo[3,2-a]quinoline-6-carboxylic acid” (Bioorg Med Chem, 2008).

Each structure is given as a SMILES string. Converted amounts (≈) assume the structure as drawn.

Data set [1] has as its system Mycobacterium tuberculosis. Nature of the data set: Antimycobacterial activity against Mycobacterium tuberculosis H37Rv by agar dilution method. It counts as functional. The essentials:
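MIC by agar dilution on Middlebrook 7H11 agar supplemented with OADC, following an NCCLS-like procedure, run in duplicate. The MDR-TB clinical isolate was resistant to isoniazid, rifampicin, ethambutol and ofloxacin.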

The test system of data set [2] is Mycolicibacterium smegmatis. Nature of the data set: Antimycobacterial activity against Mycobacterium smegmatis MC2 by agar dilution method. The data set is classed as functional. The essentials:
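Agar dilution on Middlebrook 7H11 agar supplemented with OADC, following an NCCLS-like procedure; MIC determined in duplicate against M. smegmatis ATCC 14468 (MC²).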

The subject of another data set is Vero. Nature of the data set: Cytotoxicity against african green monkey Vero cells after 72 hrs by MTT assay. It counts as cell-based. Particulars: Chlorocebus sabaeus. The essentials: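 Vero mammalian cells were exposed to compounds for 72 h, with testing at 62.5 µg/ml. Viability was read as cellular conversion of MTT to formazan (non-radioactive cell proliferation kit), and IC50 was reported.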

Data set [3] concerns Mus musculus. Briefly: Phototoxicity in Swiss albino mouse assessed as ear thickness at 140 mg/kg, po after 24 hrs of irradiation. It counts as organism-based. Particulars: in vivo. The arrangement: dose 140 mg/kg, route oral. The essentials:
(§1)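 Female Swiss albino mice (about 2 months, 20–25 g), fasted at least 18 h, received a single oral gavage of 140 mg/kg. Groups: six per group; lomefloxacin HCl 140 mg/kg; vehicle 0.5% aqueous sodium carboxymethylcellulose at 10 ml/kg. Mice were UV-irradiated for 4 h (about 18 J/cm²). Both ears were scored for erythema, edema and ear thickness (left/right averaged) pre-dose, at end of irradiation, and at about 24, 48, 72 and 96 h. Ear thickness change from baseline was tested by Student's t-tests.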

Data set [4] concerns Mus musculus. Nature of the data set: Phototoxicity in Swiss albino mouse assessed as ear thickness at 140 mg/kg, po after 48 hrs of irradiation. The data set is classed as organism-based. Also on record: dose 140 mg/kg, route oral. The conditions noted are these: in vivo. The essentials: as §1
The subject of data set [5] is Mus musculus. Briefly: Phototoxicity in Swiss albino mouse assessed as erythema incidence at 140 mg/kg, po after 4 hrs of irradiation. The data set is classed as organism-based. The conditions noted are these: in vivo. The arrangement: dose 140 mg/kg, route oral. The essentials:
as §1

Data set [6] has as its system Mus musculus. Nature of the data set: Phototoxicity in Swiss albino mouse assessed as ear thickness at 140 mg/kg, po after 96 hrs of irradiation. It counts as organism-based. The arrangement: dose 140 mg/kg, route oral. Particulars: in vivo. The essentials: as §1
For data set [7], the system named is Mus musculus. Nature of the data set: Phototoxicity in Swiss albino mouse assessed as ear thickness at 140 mg/kg, po after 72 hrs of irradiation. The data set is classed as organism-based. Also on record: dose 140 mg/kg, route oral. The conditions noted are these: in vivo. The essentials: as §1
Data set [8] deals with Mus musculus. Briefly: Phototoxicity in Swiss albino mouse assessed as ear thickness at 140 mg/kg, po after 4 hrs of irradiation. The arrangement: dose 140 mg/kg, route oral. It counts as organism-based. The conditions noted are these: in vivo. The essentials:
as §1

Data set [9] can be described thus: Inhibition of Mycobacterium smegmatis DNA gyrase supercoiling activity. The arrangement: species or system Mycolicibacterium smegmatis.
For data set [10], the system named is Mus musculus. Nature of the data set: Phototoxicity in Swiss albino mouse assessed as erythema incidence at 140 mg/kg, po after 96 hrs of irradiation. Also on record: dose 140 mg/kg, route oral. The conditions noted are these: in vivo. The data set is classed as organism-based. The essentials:
as §1

For data set [11], the system named is Mus musculus. Nature of the data set: (§2) Phototoxicity in Swiss albino mouse assessed as erythema incidence at 140 mg/kg, po after 48 hrs of irradiation. Particulars: in vivo. The data set is classed as organism-based. The arrangement: dose 140 mg/kg, route oral. The essentials:
as §1

Data set [12] deals with Mus musculus. Described as §2. Particulars: in vivo. The data set is classed as organism-based. The arrangement: dose 140 mg/kg, route oral. The essentials: as §1
The source holds these as a separate data set.

Data set [13] relates to Mus musculus. Nature of the data set: Phototoxicity in Swiss albino mouse assessed as erythema incidence at 140 mg/kg, po after 24 hrs of irradiation. The data set is classed as organism-based. The arrangement: dose 140 mg/kg, route oral. The conditions noted are these: in vivo. The essentials:
as §1

One may read the MIC as the lowest concentration found to suppress growth. Turning to `Cc1onc(-c2c(F)cccc2F)c1C(=O)N1CCN(c2cc3c(cc2F)c(=O)c(C(=O)O)c2sc4ccccc4n23)CC1`, the MIC turned out to be 2.52 µM (≈ 1.56 µg/mL) in data set [1] and 40.4 µM (≈ 25 µg/mL) in data set [2].
For `O=C(O)c1c(=O)c2cc(F)c(N3CCN(C(=O)c4ccco4)CC3)cc2n2c1sc1ccccc12` the same measures were 6.37 µM (≈ 3.13 µg/mL) and 50.9 µM (≈ 25 µg/mL).
For orientation: IC50 means the concentration needed to halve the response being measured. Regarding `O=C(O)c1cn2c(n1)CN(c1cc3c(cc1F)c(=O)c(C(=O)O)c1sc4ccccc4n13)CC2`, the MIC in data set [1] came out at 3.26 µM (≈ 1.56 µg/mL); in data set [2], 52.2 µM (≈ 25 µg/mL). In the data set with Vero, this compound showed a half-inhibitory concentration (IC50) greater than 131 µM.
In the case of `O=C(O)c1c(=O)c2cc([N+](=O)[O-])c(N3CCN(C(=O)C4COc5ccccc5O4)CC3)cc2n2c1sc1ccccc12` (configuration not stated), the MIC is 10.7 µM (≈ 6.25 µg/mL) in data set [1] and 85.2 µM (≈ 50 µg/mL) in data set [2].
For `COc1ccc(CC2C3=C(CCCC3)CCN2c2cc3c(cc2[N+](=O)[O-])c(=O)c(C(=O)O)c2sc4ccccc4n23)cc1` (configuration not stated) the same measures were 10.5 µM (≈ 6.25 µg/mL) and 83.9 µM (≈ 50 µg/mL).
In the same order, the values of `Cc1onc(-c2c(F)cccc2F)c1C(=O)N1CCN(c2cc3c(cc2[N+](=O)[O-])c(=O)c(C(=O)O)c2sc4ccccc4n23)CC1` are 4.85 µM (≈ 3.13 µg/mL) and 77.5 µM (≈ 50 µg/mL).
`COc1cc2c(cc1OC)CN(c1cc3c(cc1[N+](=O)[O-])c(=O)c(C(=O)O)c1sc4ccccc4n13)CC2`: the minimum inhibitory concentration (MIC) was 1.47 µM (≈ 0.781 µg/mL) in data set [1] and 47 µM (≈ 25 µg/mL) in data set [2]. This compound registered an IC50 in the data set on Vero of 118 µM.
As for `COc1ccc(CC2C3=C(CCCC3)CCN2c2cc3c(cc2F)c(=O)c(C(=O)O)c2sc4ccccc4n23)cc1` (configuration not stated), the MIC in data set [1] is 5.5 µM (≈ 3.13 µg/mL); in data set [2] it was 44 µM (≈ 25 µg/mL).
As to `CCN(CC)C(=O)C1CCCN(c2cc3c(cc2[N+](=O)[O-])c(=O)c(C(=O)O)c2sc4ccccc4n23)C1` (configuration not stated), the MIC in data set [1] worked out at 2.99 µM (≈ 1.56 µg/mL); in [2], 95.7 µM (≈ 50 µg/mL). Also, the IC50 in the data set on Vero was determined as 59.8 µM.
For `O=C(O)c1cn2c(n1)CN(c1cc3c(cc1[N+](=O)[O-])c(=O)c(C(=O)O)c1sc4ccccc4n13)CC2` the same measures were 1.54 µM (≈ 0.778 µg/mL), 98.2 µM (≈ 49.6 µg/mL) and 124 µM.
`O=C(O)c1c(=O)c2cc(F)c(N3CCC(O)(c4ccc(Cl)cc4)CC3)cc2n2c1sc1ccccc12`: the Activity with Mus musculus [3] is on record as 0.31 mm; in the data set on Mus musculus [4], 0.29 mm; in the data set on Mus musculus [5] it was “Non-toxic”; in the data set on Mus musculus [6] it was 0.3 mm; in the data set with Mus musculus [7], 0.32 mm; in the data set with Mus musculus [8] it was 0.32 mm. The Activity entry in the data set on Mus musculus [10], in the data set on Mus musculus [11], in the data set on Mus musculus [12] and in the data set with Mus musculus [13] was “Non-toxic” in each case. Moreover, the MIC was 0.36 µM (≈ 0.188 µg/mL) in data set [1] and 2.98 µM (≈ 1.56 µg/mL) in data set [2]. In addition, the 50% inhibitory concentration (IC50) in data set [9] came out at 40 µg/mL (≈ 76.5 µM); in the data set on Vero it was 120 µM.
For `O=C(O)c1c(=O)c2cc([N+](=O)[O-])c(N3CCC(N4CCCCC4)CC3)cc2n2c1sc1ccccc12`, the MIC in [1] came out at 3.08 µM (≈ 1.56 µg/mL); in data set [2], 98.7 µM (≈ 50 µg/mL). In the data set with Vero, this compound gave an IC50 of 61.7 µM.
On to `O=C(O)c1c(=O)c2cc([N+](=O)[O-])c(N3CCSCC3)cc2n2c1sc1ccccc12`, for which the minimal inhibitory concentration (MIC) was 7.09 µM (≈ 3.13 µg/mL) in data set [1] and 113 µM (≈ 50 µg/mL) in data set [2].
In the same order, the values of `O=C(O)c1c(=O)c2cc([N+](=O)[O-])c(N3CCN(C(=O)c4ccco4)CC3)cc2n2c1sc1ccccc12` are 6.04 µM (≈ 3.13 µg/mL) and 48.2 µM (≈ 25 µg/mL).
As for `COc1cc2c(cc1OC)CN(c1cc3c(cc1F)c(=O)c(C(=O)O)c1sc4ccccc4n13)CC2`, the MIC stood at 1.55 µM (≈ 0.782 µg/mL) in data set [1] and 6.2 µM (≈ 3.13 µg/mL) in data set [2]. The compound also registered a 50% inhibitory concentration (IC50) in the data set with Vero greater than 124 µM.
`CC1CN(c2cc3c(cc2F)c(=O)c(C(=O)O)c2sc4ccccc4n23)CC(C)O1` (configuration not stated): the MIC in [1] was found to be 7.34 µM (≈ 3.13 µg/mL); in data set [2], 29.3 µM (≈ 12.5 µg/mL).
`CN1CCN(c2cc3c(cc2[N+](=O)[O-])c(=O)c(C(=O)O)c2sc4ccccc4n23)CC1c1ccccc1` (configuration not stated): the values for the MIC in data set [1] and in [2] were 12.2 µM (≈ 6.25 µg/mL) and 97.2 µM (≈ 50 µg/mL), respectively.
Consider `CCn1cc(C(=O)O)c(=O)c2cc(F)c(N3CCNC(C)C3)c(F)c21` (configuration not stated) [LOMEFLOXACIN], for which the Activity in the data set on Mus musculus [3] was 0.48 mm; in the data set on Mus musculus [4] it was 0.53 mm; with Mus musculus [5] it was “Toxic”; with Mus musculus [6], 0.6 mm; with Mus musculus [7] it was 0.64 mm; in the data set on Mus musculus [8], 0.4 mm. Further, the Activity entry in the data set with Mus musculus [10], with Mus musculus [11], in the data set with Mus musculus [12] and in the data set on Mus musculus [13] was “Toxic” each time.
